Data: ChEMBL document CHEMBL1139492, “Structure-activity relationships and effects on neuroactive steroid synthesis in a series of 2-phenylimidazo[1,2-a]pyridineacetamide peripheral benzodiazepine receptors ligands” (J Med Chem, 2005)

Key:
Rattus norvegicus [1] = experiment: Effect of the 25 mg/kg compound on progesterone concentration in rat plasma after 30 min of intraperitoneal administration; format: functional, organism-based; parameters: dose 25 mg/kg
Procedure, shortened: (§1)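 Male Sprague–Dawley rats, about 60 days old, given 25 mg/kg ip in saline with three drops Tween 80 per 5 mL, 0.3 mL/100 g; sampled 30 min later. Brain taken after focused microwave irradiation of the head, plasma after guillotine. Cortex and plasma extracted with ethyl acetate; steroids measured by radioimmunoassay. Results in ng/g tissue, at least eight rats per group, compared with vehicle-treated rats.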

Rattus norvegicus [2] = experiment: Effect of the 25 mg/kg compound on 3-alpha,5alpha-THDOC concentration in rat plasma after 30 min of intraperitoneal administration; format: functional, organism-based; parameters: dose 25 mg/kg; procedure, shortened: as §1
Rattus norvegicus [3] = experiment: Effect of the 25 mg/kg compound on 3-alpha,5alpha-THPROG concentration in rat plasma after 30 min of intraperitoneal administration; format: functional, organism-based; parameters: dose 25 mg/kg; procedure, shortened: as §1
Rattus norvegicus [4] = experiment: Effect of the 25 mg/kg compound on progesterone concentration in rat cerebral cortex after 30 min of intraperitoneal administration; format: functional, organism-based; parameters: dose 25 mg/kg; procedure, shortened: as §1
Rattus norvegicus [5] = experiment: Effect of the 25 mg/kg compound on 3-alpha,5alpha-THDOC concentration in rat cerebral cortex after 30 min of intraperitoneal administration; format: functional, organism-based; parameters: dose 25 mg/kg; procedure, shortened: as §1
Rattus norvegicus [6] = experiment: Effect of the 25 mg/kg compound on 3-alpha,5alpha-THPROG concentration in rat cerebral cortex after 30 min of intraperitoneal administration; format: functional, organism-based; parameters: dose 25 mg/kg; procedure, shortened: as §1
[7] = biological target: GABA-A receptor; anion channel; experiment: Displacement of [3H]flunitrazepam from central benzodiazepine GABA-A receptor of rat cerebral cortex; format: tissue-based
Procedure, shortened: (§2)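 Rat cerebral cortex homogenised in 50 vol ice-cold 50 mM Tris-HCl pH 7.4, spun twice at 20 000g for 10 min. Membranes (0.4–0.5 mg protein) incubated with [3H]flunitrazepam for 60 min at 0 °C. Rapid filtration on GF/B filters, scintillation counting. Nonspecific binding with 5 μM diazepam. Means of three experiments in duplicate; Ki reported.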

[8] = biological target: GABA-A receptor; anion channel; experiment: Inhibitory concentration of central benzodiazepine GABA-A receptor of rat cerebral cortex; format: tissue-based; procedure, shortened: as §2
Translocator protein [9] = biological target: T1, Translocator protein (Rattus norvegicus, UniProt P16257); experiment: Displacement of [3H]-PK11195 from peripheral benzodiazepine receptor of rat ovary; format: tissue-based, Female gonad
T1 sequence (P16257 whole entry, looked up): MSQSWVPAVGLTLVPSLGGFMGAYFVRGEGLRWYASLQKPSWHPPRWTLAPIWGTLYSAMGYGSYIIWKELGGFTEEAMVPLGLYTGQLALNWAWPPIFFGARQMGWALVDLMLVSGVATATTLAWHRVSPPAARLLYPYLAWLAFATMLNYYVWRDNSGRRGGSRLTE
Procedure, shortened: (§3)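 Rat tissue (cerebral cortex, ovary) homogenised in 50 vol PBS pH 7.4 at 4 °C, spun at 40 000g for 30 min, washed, resuspended in 10 vol PBS. […] Filtration on polyethyleneimine-soaked GF/B filters, scintillation counting. […] Means of three experiments in duplicate; Ki reported.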

Translocator protein [10] = biological target: T1, Translocator protein; experiment: Displacement of [3H]PK11195 from peripheral benzodiazepine receptor of rat cerebral cortex; format: tissue-based; procedure, shortened: as §3
[11] = biological target: Benzodiazepine receptors; peripheral & central (Rattus norvegicus) (UniProt O09028+P15431+P18506+P18508+P19969+P20236+P23574+P23576+P28471+P28473+P30191+P62813+P63079+P63138+Q91ZM7+Q9ES14+P16257); experiment: Ratio of inhibition for peripheral benzodiazepine receptor of rat ovary and central benzodiazepine GABA-A receptor; format: tissue-based; parameters: scale not given here; details: Female gonad
Translocator protein [12] = biological target: T1, Translocator protein; experiment: Inhibitory concentration against peripheral benzodiazepine receptor of rat ovary; format: tissue-based, Female gonad; procedure, shortened: as §3
Translocator protein [13] = biological target: T1, Translocator protein; experiment: Inhibitory concentration against peripheral benzodiazepine receptor of rat cerebral cortex; format: tissue-based; procedure, shortened: as §3

| Compound | Concentration (Rattus norvegicus [1]) [ng/mL] | Concentration (Rattus norvegicus [2]) [ng/mL] | Concentration (Rattus norvegicus [3]) [ng/mL] | Concentration (Rattus norvegicus [4]) [ng/g] | Concentration (Rattus norvegicus [5]) [ng/g] | Concentration (Rattus norvegicus [6]) [ng/g] | Ki [7] [nM] | pIC50 [8] | Ki (Translocator protein [9]) [nM] | Ki (Translocator protein [10]) [nM] | Selectivity index [11] | IC50 (Translocator protein [12]) [nM] | IC50 (Translocator protein [13]) [nM] |
| --- | --- | --- | --- | --- | --- | --- | --- | --- | --- | --- | --- | --- | --- |
| CCCCN(CCCC)C(=O)Cc1c(-c2ccc(Cl)cc2)nc2c(Cl)cccn12 | 26 | 14.9 | 23.4 | 10.3 | 2.9 | 8.8 | 6880 | 5 | 17.2 | 4.64 | 7.65 | 22.6 | 7.87 |
| CCCCN(CCCC)C(=O)Cc1c(-c2ccc(Cl)cc2)nc2c(Cl)cc(Cl)cn12 | 19 | 16.2 | 27.5 | 11.5 | 3.5 | 9.1 | 7750 | 5 | 13.2 | 2.68 | 2.73 | 18.6 | 5.2 |
| CCCCN(C)C(=O)Cc1c(-c2ccc(Cl)cc2)nc2c(Cl)cc(Cl)cn12 | 14.9 | 8.1 | 16.2 | 8.9 | 3.9 | 7.4 | 6880 | 5 | 2.46 | 0.302 | 3.48 | 3.3 | 0.45 |
| CN(C(=O)Cc1c(-c2ccc(Cl)cc2)nc2c(Cl)cc(Cl)cn12)c1ccccc1 | 13.9 | 8.3 | 20.3 | 7.2 | 2.8 | 7.4 | 6880 | 5 | 1.27 | 0.203 | 3.77 | 1.7 | 0.33 |
| C=CCN(CC=C)C(=O)Cc1c(-c2ccc(Cl)cc2)nc2c(Cl)cc(Cl)cn12 | 12.2 | 9 | 18.1 | 11.5 | 3.2 | 8.6 | 7750 | 5 | 4.06 | 4.77 | 3.25 | 5.6 | 8.09 |
